Values after ≈ are worked out from the molar mass of the structure shown. Active and inactive are the calls of the source. No cut-off for these calls is given here.
Legend:
Candida albicans [1] = assay: Drug uptake in Candida albicans assessed as uptake rate per mg dry weight; format: ADME, organism-based; conditions: in vivo
[2] = Inhibition of Candida albicans glucosamine-6P synthase by Elson-Morgan method
In short: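 Enzyme was Candida albicans GlcN-6P synthase purified to near homogeneity. Reactions ran in 25 mM phosphate buffer, pH 6.9, with 1 mM EDTA and 1 mM DTT, D-Fru-6P (0.5–7.5 mM) and L-glutamine (0.625–10 mM), plus inhibitor. Product was measured by a modified Elson–Morgan method. IC50 and Ki are means of three experiments, with SD.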

[3] = target: Glucose-6-phosphate isomerase (Saccharomyces cerevisiae S288c) (UniProt P12709); assay: Inhibition of yeast phosphoglucose isomerase upto 20 mM
Candida albicans [4] = assay: Antifungal activity against Candida albicans by serial dilution microplate method; format: functional
Nakaseomyces glabratus = assay: Antifungal activity against Candida glabrata by serial dilution microplate method; format: functional
Candida tropicalis = assay: Antifungal activity against Candida tropicalis by serial dilution microplate method; format: functional
Saccharomyces cerevisiae [5] = assay: Antimicrobial activity against Saccharomyces cerevisiae AD by serial dilution microplate method; format: functional
In short: (§1)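 Saccharomyces cerevisiae AD lacks the seven genes for the main drug-exporting membrane proteins. ADCDR1 is AD transformed with a plasmid carrying the gene for Candida albicans Cdr1p drug exporter. MIC was read by serial dilution in microplates.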

Saccharomyces cerevisiae [6] = assay: Antimicrobial activity against Saccharomyces cerevisiae ADCDR1 by serial dilution microplate method; format: functional; in short: as §1

Glucose-6-phosphate isomerase (Saccharomyces cerevisiae S288c), sequence (P12709 whole entry): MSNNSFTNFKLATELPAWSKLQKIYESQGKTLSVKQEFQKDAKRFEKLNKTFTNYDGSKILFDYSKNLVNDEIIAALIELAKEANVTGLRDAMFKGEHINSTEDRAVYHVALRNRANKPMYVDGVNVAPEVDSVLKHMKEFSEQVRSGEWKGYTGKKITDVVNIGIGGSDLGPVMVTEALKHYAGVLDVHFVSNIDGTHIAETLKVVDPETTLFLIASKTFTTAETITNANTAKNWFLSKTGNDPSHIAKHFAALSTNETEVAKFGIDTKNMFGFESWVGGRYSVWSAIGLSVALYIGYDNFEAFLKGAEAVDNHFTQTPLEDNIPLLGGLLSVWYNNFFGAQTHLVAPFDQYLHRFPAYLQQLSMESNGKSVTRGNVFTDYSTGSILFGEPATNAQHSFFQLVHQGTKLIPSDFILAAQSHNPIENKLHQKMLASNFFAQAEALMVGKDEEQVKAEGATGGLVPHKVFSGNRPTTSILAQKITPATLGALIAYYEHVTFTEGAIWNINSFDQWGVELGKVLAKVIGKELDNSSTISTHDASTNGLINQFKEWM

| Structure (SMILES) | Drug uptake (Candida albicans [1]) | IC50 [2] | Ki [2] | Activity [3] | MIC (Candida albicans [4]) | MIC (Nakaseomyces glabratus) | MIC (Candida tropicalis) | MIC (Saccharomyces cerevisiae [5]) | MIC (Saccharomyces cerevisiae [6]) |
| --- | --- | --- | --- | --- | --- | --- | --- | --- | --- |
| CCCCCCN[C@@H](CO)[C@@H](O)[C@H](O)[C@H](O)COP(=O)(O)O | 4.8 nmol/mg/min | 290 µM | 49 µM | inactive | 625 µg/mL (≈ 1810 µM) | 625 µg/mL (≈ 1810 µM) | 310 µg/mL (≈ 898 µM) | 310 µg/mL (≈ 898 µM) | 310 µg/mL (≈ 898 µM) |
| CCCN(CCC)[C@@H](CO)[C@@H](O)[C@H](O)[C@H](O)COP(=O)(O)O | 4.7 nmol/mg/min | 52 µM | 10 µM | inactive | 160 µg/mL (≈ 463 µM) | 625 µg/mL (≈ 1810 µM) | 625 µg/mL (≈ 1810 µM) | 80 µg/mL (≈ 232 µM) | 160 µg/mL (≈ 463 µM) |
| CCCCN(CCCC)[C@@H](CO)[C@@H](O)[C@H](O)[C@H](O)COP(=O)(O)O | 5 nmol/mg/min | 82 µM | 12 µM | inactive | 312 µg/mL (≈ 836 µM) | 1250 µg/mL (≈ 3350 µM) | 2500 µg/mL (≈ 6700 µM) | 1250 µg/mL (≈ 3350 µM) | 1250 µg/mL (≈ 3350 µM) |
| CCN(CC)[C@@H](CO)[C@@H](O)[C@H](O)[C@H](O)COP(=O)(O)O | 3.9 nmol/mg/min | 40 µM | 8 µM | inactive | 310 µg/mL (≈ 977 µM) | 625 µg/mL (≈ 1970 µM) | 625 µg/mL (≈ 1970 µM) | 310 µg/mL (≈ 977 µM) | 310 µg/mL (≈ 977 µM) |
| N[C@@H](CO)[C@@H](O)[C@H](O)[C@H](O)COP(=O)(O)O | 1.1 nmol/mg/min | 230 µM | 35 µM | inactive | 5000 µg/mL (≈ 19100 µM) | 10000 µg/mL (≈ 38300 µM) | 10000 µg/mL (≈ 38300 µM) | 5000 µg/mL (≈ 19100 µM) | 5000 µg/mL (≈ 19100 µM) |
| OC(Cn1cncn1)(Cn1cncn1)c1ccc(F)cc1F [FLUCONAZOLE] | – | – | – | – | 8 µg/mL (≈ 26.1 µM) | 16 µg/mL (≈ 52.2 µM) | 16 µg/mL (≈ 52.2 µM) | 4 µg/mL (≈ 13.1 µM) | 32 µg/mL (≈ 104 µM) |
| CCN[C@@H](CO)[C@@H](O)[C@H](O)[C@H](O)COP(=O)(O)O | 2.9 nmol/mg/min | 180 µM | 26 µM | inactive | 1250 µg/mL (≈ 4320 µM) | 2500 µg/mL (≈ 8640 µM) | 2500 µg/mL (≈ 8640 µM) | 2500 µg/mL (≈ 8640 µM) | 2500 µg/mL (≈ 8640 µM) |
| CCCCN[C@@H](CO)[C@@H](O)[C@H](O)[C@H](O)COP(=O)(O)O | 3.4 nmol/mg/min | 115 µM | 20 µM | inactive | 625 µg/mL (≈ 1970 µM) | 1250 µg/mL (≈ 3940 µM) | 1250 µg/mL (≈ 3940 µM) | 1250 µg/mL (≈ 3940 µM) | 1250 µg/mL (≈ 3940 µM) |

— ChEMBL document CHEMBL1140549, “Rational design of N-alkyl derivatives of 2-amino-2-deoxy-d-glucitol-6P as antifungal agents” (Bioorg Med Chem Lett, 2007)
